Assay results of several laboratories.
Protocols differ between the studies behind these lines.

Nc1ccc(/C=C/C(=O)NCc2cc3cc(-c4ccc(C(=O)N5CCC(F)(F)CC5)cc4)cc(-c4ccc(F)cc4)c3o2)cn1
half-life (rat; plasma; oral; 3 mg/kg): 4.59 h

C/C(=N\c1ccc(O)cc1)c1cc2ccccc2n1C
half-life (male Sprague-Dawley rat; plasma; intravenous; 5 mg/kg; single dose): ~4.5 h

CC1(CN)CCN(c2cnc3c(Sc4ccncc4Cl)n[nH]c3n2)CC1
half-life (male Sprague-Dawley rat; plasma; intravenous; 2 mg/kg): 0.935 h

O=C(C=Cc1ccccc1)Nc1cc(-c2ccnc(N3CCC(O)CC3)c2)ccn1
half-life (female Sprague-Dawley rat; plasma; oral; 50 mg/kg): 0.48 h

CC(=Nc1ccc(N=Cc2cnccn2)cc1)N(C)C
half-life (male Sprague-Dawley rat; plasma; oral; 200 mg/kg): 7.79 h

N#C[C@@]12C[C@@H]1[C@@H](n1cnc3c(N[C@@H](C4CCC4)C4CC4)nc(I)nc31)[C@H](O)[C@@H]2O
half-life (male Wistar rat; plasma; oral; 3 mg/kg): 4.3 h

O=c1cc(-c2ccc(O)c(O)c2)oc2cc(O)cc(O)c12
half-life (male Sprague-Dawley rat; plasma; oral; 30 mg/kg): 2.2 h

COc1ccc2cc3n(c(=O)c2c1OC)CCc1cc2c(cc1-3)OCO2
half-life (male Sprague-Dawley rat; blood; oral; 50 mg/kg): 1.57 h

O=C1CC[C@H](N2Cc3cc(N4CCN(CC5CCN(c6ccc([C@@H]7c8ccc(O)cc8CC[C@@H]7c7ccccc7)cc6)CC5)CC4)ccc3C2=O)C(=O)N1
half-life (female Sprague-Dawley rat; plasma; oral; 20 mg/kg; fed): 6.38 h
